Bioassay records: PubChem BioAssay, several laboratories
PHOSPHO1 inh – blocks human PHOSPHO1 phosphatase activity. Q8TCT1. recombinant PHOSPHO1, absorbance phosphatase assay. inhibition, % at 13.3 µM. 290,000 tested, 1.1% active. AID 1565; in the data active = inhibition above about 60%
Target sequence (Q8TCT1 whole entry, looked up): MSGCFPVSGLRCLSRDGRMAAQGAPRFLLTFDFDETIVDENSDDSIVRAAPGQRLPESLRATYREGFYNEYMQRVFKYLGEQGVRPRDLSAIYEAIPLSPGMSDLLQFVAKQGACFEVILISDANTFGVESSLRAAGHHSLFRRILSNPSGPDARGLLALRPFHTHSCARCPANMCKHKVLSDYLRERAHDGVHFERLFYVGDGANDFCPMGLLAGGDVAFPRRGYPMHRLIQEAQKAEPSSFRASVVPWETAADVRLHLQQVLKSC
VIM-2 inh – blocks Pseudomonas aeruginosa VIM-2 metallo-beta-lactamase. purified VIM-2, nitrocefin hydrolysis, epi-absorbance fluorescence. inhibition, % at 5.6 µM. 290,000 tested, 0.89% active. AID 1527;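 active = inhibition above the mean of all tested compounds plus 3 SD, cutoff set per screening run, cut at about 7.5% in these data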;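 also: red hydrolysis product quenches plate fluorescence so inhibitors raise well fluorescence; 0% = enzyme with DMSO and 100% = DMSO without enzyme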
IMP-1 inh – blocks Pseudomonas aeruginosa IMP-1 metallo-beta-lactamase; purified IMP-1, nitrocefin hydrolysis, epi-absorbance fluorescence; 290,000 tested, 0.45% active; AID 1556; inhibition, % at 5.6 µM;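 active = inhibition above the mean plus 3 SD of all compounds in the same screening run, cut at about 4.5% in these data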;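 also: 0% = IMP-1 with DMSO and 100% = DMSO wells lacking enzyme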
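System: purified recombinant IMP-1 beta-lactamase. Medium: Zinc- and detergent-supplemented HEPES buffer, pH 7.1. Compound: one 5.6 µM dose […]. Schedule: 15 min preincubation plus 25 min reaction at 25 °C. Technique: Epi-absorbance fluorescence, 480 nm excitation, 530 nm emission.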
PvdQ inh – P. aeruginosa PvdQ acylase inhibition; purified PvdQ acylase, fluorescence plate reader; inhibition, % at 10 µM; 340,000 tested, 0.063% active; in the data active = inhibition above about 30%, passing the limit was not always enough;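 also: 0% = vehicle neutral wells and 100% = reference inhibitor wells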
Yeast superoxide – yeast age-related superoxide inhibition as caloric restriction mimetic. S. cerevisiae aged cells, superoxide DHE fluorescence; active compounds read low. superoxide response (% of plate mean), % at 10 µM. 330,000 tested, 0.18% active. AID 2690;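 active = superoxide response under a set limit, about three screen SD below normal, cut at about 65% in these data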;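 also: yeast aged for seven days with compound at 30 °C before DHE staining; 100% = average MFI of all compound-treated wells on the plate with controls excluded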
* hit, by the source's call; · = no result shown. Hits are enriched below; roughly 2.2% of the tested compounds scored in any of these assays.

SMILES | PHOSPHO1 inh | VIM-2 inh | IMP-1 inh | PvdQ inh | Yeast superoxide
COc1ccc2nc(Nc3nc(CSc4nnnn4-c4ccccc4)cc(=O)[nH]3)nc(C)c2c1 | 26.3 | 1.3 | 4.9* | -1.4 | 97.7
Nn1c(Cc2cccc3ccccc23)nnc1SCn1nnc2ccccc2c1=O | 87.4* | -1.1 | -2.6 | -2.2 | 119.8
O=[N+]([O-])c1ccc(N2CCN(CCO)CC2)c2ncccc12 | -9.7 | -0.9 | -4.3 | -8.7 | 93.9
OCC1(Cc2ccccc2F)CCCN(Cc2c(F)ccc(F)c2F)C1 (stereo not drawn) | 13.9 | -1.6 | -1.0 | -10.2 | 104.1
CCOC(=O)/C(C#N)=C/c1ccc(OC)c(OC)c1 | -3.7 | -4.0 | -5.3 | -11.0 | 107.7
CC(=O)c1ccc(NC(=O)CCc2c(C)nc3ncnn3c2C)cc1 | -3.3 | -0.1 | 0.9 | 4.6 | ·
O=c1c2ccccc2nnn1Cc1ccc(F)cc1 | -3.1 | -3.3 | -2.0 | -16.4 | 73.8
C[C@@H]1CN(S(=O)C(C)(C)C)[C@H](CCO)/C1=C\CCO (stereo partly drawn) | · | · | · | -19.6 | ·
O=C(Cn1nnc(-c2cccs2)n1)NCc1ccccc1 | 22.6 | -2.6 | -2.9 | 11.3 | 96.7
CCOC(=O)CCc1c(C)n[nH]c1C | 16.2 | 1.5 | 0.0 | 3.1 | 137.2
Cc1ccc2scc(CN3CCCC3)c2c1 | · | · | · | 38.3* | 85.6
CCNC(=O)C(=O)Nc1cc2c3c(c1)CCC(=O)N3CCC2 | 64.9* | -0.2 | -1.2 | -15.7 | 87.2
CCOC(=O)c1cnc2c(Cl)c(Cl)ccc2c1NCCN1CCOCC1 | 47.9 | 7.7* | -1.7 | -11.6 | 123.6
OCCNc1nc(-c2cccnc2)nc2ccccc12 | 6.6 | 2.1 | -0.6 | -14.3 | 98.5
COc1ccc(Nc2cccccc2=O)cc1 | 62.0* | -1.7 | -0.9 | -1.9 | 97.5
COc1ccc(CC(=O)Nc2nc(-c3ccncc3)cs2)cc1 | 16.6 | -3.0 | 6.7* | -4.9 | 133.6
Nc1nc(-c2cccs2)c(-c2cccs2)s1 | 27.0 | -2.4 | 16.1* | 0.7 | 88.7
Nc1c(-c2ccc(Cl)cc2)cnn1-c1cccc([N+](=O)[O-])c1 | 44.0 | -6.2 | -0.3 | -10.0 | 106.5
Cc1c(-n2c(SCC(=O)O)nnc2-c2ccccc2Br)c(=O)n(-c2ccccc2)n1C | 29.7 | 12.2* | -2.7 | -2.9 | 107.7
COCCNCc1nc2sc(C)c(-c3ccccc3)c2c(=O)[nH]1 | 27.3 | -0.7 | -1.5 | 3.9 | 99.4
CCOC(=O)CSC1=C(C#N)C(=O)NC(c2ccc(OC)c(OC)c2)S1 (stereo not drawn) | 98.0* | -2.9 | -2.9 | -2.5 | 93.5
O=C(C1CCCN(S(=O)(=O)c2ccc(Br)cc2)C1)N1CCN(Cc2ccccc2)CC1 (stereo not drawn) | 19.2 | 2.9 | 1.0 | -7.3 | 84.7
CCC(Sc1ccc2nnc(-c3ccc(F)cc3)n2n1)C(=O)OC (stereo not drawn) | 30.2 | -5.1 | -5.3 | 10.7 | 110.6
O=CN(c1ccccc1)c1ccc2ccccc2c1 | 41.2 | -2.5 | -2.2 | 79.0* | 106.5
CSC1=NC2C(N1)N(C)C(=O)N2C (stereo not drawn) | 78.3* | 0.3 | -1.2 | -20.5 | 112.6
SMILES | PHOSPHO1 inh | VIM-2 inh | IMP-1 inh | PvdQ inh | Yeast superoxide
COCCn1c(-c2ccc(OC)cc2)c(-c2ccc(OC)cc2)oc1=O | 15.9 | 0.5 | -1.2 | -10.0 | 114.2
CCn1c2ccccc2c2nnc(SCC(=O)OCN3C(=O)c4ccccc4C3=O)nc21 | -0.2 | -0.7 | -4.5 | 10.1 | 93.3
COc1ccc(S(=O)(=O)N2CCCOC2CNC(=O)C(=O)NCCCn2ccnc2)cc1OC (stereo not drawn) | 32.0 | 0.1 | -1.3 | 17.4 | 88.4
CN(/N=C/c1cc(Cl)cc(Cl)c1O)c1c(Cl)cccc1[N+](=O)[O-] | 37.7 | -0.4 | 1.6 | -20.8 | 96.2
COc1ccc(NC(=O)C2CCN(S(=O)(=O)c3cccnc3)CC2)cc1Cl | 70.4* | -3.1 | -2.9 | -10.2 | 101.2
O=c1[nH]c2ccc(Cl)cc2c(-c2ccccc2)c1N1CCOCC1 | 70.5* | -3.7 | -3.8 | 10.0 | 112.3
O=C(O)C/C(=C\c1cc2c(cc1Br)OCO2)c1nc2ccccc2s1 | -14.1 | 8.8* | -4.1 | 9.2 | 117.6
CC(C)CN(C(=O)COC(=O)Cc1c[nH]c2ccccc12)c1c(N)n(Cc2ccccc2)c(=O)[nH]c1=O | · | · | · | 4.4 | 113.2
O=C(Cc1ccccc1F)Nc1cccc(S(=O)(=O)N2CCOCC2)c1 | · | · | · | 12.3 | 89.1
Cc1nc(-c2cccc(NC(=O)COc3ccc(Cl)cc3)c2)cs1 | 65.8* | -2.7 | -3.3 | -3.2 | 108.0
Oc1ccc2ccccc2c1CNc1cnc2ccccc2c1 | 106.3* | 0.5 | -2.5 | -9.7 | 108.7
COc1ccc(/C=C/C(=O)NC(=S)NNC(=O)Cc2cccs2)cc1 | 95.7* | -5.6 | -4.4 | 7.3 | 58.4*
NNC(=O)c1nc[nH]c1C(=O)Nc1ccccn1 | 35.7 | -2.7 | 7.6* | -2.3 | 101.1
COc1ccccc1CC1S/C(=N/N=C/c2ccco2)NC1=O (stereo not drawn) | 11.9 | -0.4 | -1.3 | -14.8 | 97.0
CCC1(C)Cc2c(sc3c2c2ncnn2c2nnc(SCC(=O)NCc4ccco4)n32)CO1 (stereo not drawn) | 65.4* | -1.6 | -3.0 | 10.8 | 86.7
CCn1c(CCc2nc3ccccc3[nH]2)n[nH]c1=S | 6.7 | -1.9 | -2.4 | -1.2 | 96.6
COc1ccc(OC)c(-n2c(-c3cnccn3)n[nH]c2=S)c1 | 84.3* | -2.2 | -4.6 | -9.5 | 140.3
Cc1cc(C)n(-c2ccc(F)cc2)c(=O)c1C#N | 28.1 | -2.3 | -2.8 | 4.6 | 100.5
Cc1cc(=O)[nH]c2ccccc12 | 21.6 | 0.0 | -1.8 | -3.9 | 109.3
C=C1CC(COc2ccc3c(C)c(Cl)c(=O)oc3c2)(c2ccccc2)OC1=O (stereo not drawn) | · | · | · | -0.1 | ·
O=C(NCCO)C(=O)Nc1cc2c3c(c1)CCC(=O)N3CCC2 | 18.5 | -2.6 | -3.4 | -13.8 | 93.1
Cn1c(O)c(N=NC(=O)c2ccccc2O)c2ccccc21 | 24.8 | -0.5 | -1.8 | 8.6 | 105.0
Nn1c(SCc2cccc(Br)c2)nnc1-c1cccnc1 | 28.8 | -1.6 | -1.3 | -16.8 | 106.9
CCn1c(=O)c2cc(C(=O)NCCCOC)sc2c2ccccc21 | 9.3 | 9.0* | -1.7 | -3.1 | 106.6
CCOc1ccc(C(=O)NC2CC(=O)N(c3ccc4c(c3)OCCO4)C2)cc1 (stereo not drawn) | · | · | · | -7.4 | 105.7
CCc1cc(CNC(=O)c2ccc(OC)c(OC3CCN(C(C)C)CC3)c2)on1 | 46.5 | -1.4 | -2.9 | -9.4 | 87.9
Cc1oc(-c2ccccc2Cl)cc1-c1nn2c(-c3ccco3)nnc2s1 | 71.9* | · | · | · | ·
O=C(Nc1nccs1)c1ccc2c(c1)C(=O)N(Cc1cccnc1)C2=O | 22.2 | -3.4 | -2.4 | -19.7 | 85.6
CCc1ccccc1NC(=O)CN1CCN(CC(=O)Nc2ccc3c(c2)OC2(CCCCC2)O3)CC1 | · | · | · | 9.5 | ·
